Screens from PubChem BioAssay.
F508del corr: CFTR F508del correction in bronchial cells; activity (quench increase), % at 7.58 µM; CFBE cells, YFP halide quenching; stimulated with forskolin plus potentiator P3; % fluorescence drop versus neutral controls; 0.36% of 350,000 active;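 active = mean added fluorescence quench of at least 8% versus neutral control, with both replicates also reaching 8%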;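 note: cells transiently co-express mutant CFTR-F508del with the halide-sensitive YFP; corrector assay measuring rescue of mutant channel to the surface after 24 h compound exposure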
FGF22 binding-1: binders of recombinant human FGF22 by thermal shift. Q9HCT0. SYPRO orange fluorescence; percent of sucrose octasulfate shift, DMSO zero. activity (Tm shift, normalised), % at 9.99 µM. 1.5% of 340,000 active. AID 651658;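 active = mean Tm shift, scaled 0 neutral to 100 positive control, at about 1.3% or above, every replicate too, limit read from the data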
Target sequence (Q9HCT0 whole entry, looked up): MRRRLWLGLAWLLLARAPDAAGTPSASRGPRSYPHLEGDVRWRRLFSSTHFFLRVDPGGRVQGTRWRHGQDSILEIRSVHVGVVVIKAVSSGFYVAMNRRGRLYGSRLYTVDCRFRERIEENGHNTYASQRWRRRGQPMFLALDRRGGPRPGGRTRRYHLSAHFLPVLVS
S100A4 inh HTS: S100A4-myosin IIA interaction inhibition | P26447 | S100A4/TAMRA-MyoIIA peptide fluorescence polarization | inhibition, % at 10.7 µM | 0.14% of 360,000 active;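 active = mean inhibition of at least 70% across replicates, with every replicate also reaching that level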
Target sequence (P26447 whole entry, looked up): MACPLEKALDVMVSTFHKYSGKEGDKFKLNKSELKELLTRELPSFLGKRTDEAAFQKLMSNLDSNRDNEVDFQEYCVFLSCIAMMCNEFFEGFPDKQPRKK
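assay system = human S100A4 monomer with TAMRA-labelled myosin IIA peptide | also added = labelled myosin peptide probe, 5 nM | incubation = 5 min between mix addition and reading | control set = DMSO and TFP controls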
E-sel inducer: E-selectin induction on HUVECs; P16581; HUVEC E-selectin immunofluorescence imaging; normalized: neutral wells 0, TNF-alpha wells 100; activation, % at 7.58 µM; 0.37% of 260,000 active;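 active = mean E-selectin-positive cell signal at least 10% of the positive control, reached in at least 60% of replicates, without over 20% cell loss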
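System: HUVEC, human umbilical vein endothelial cells; quantity: 3,000 cells/well; buffer or medium: EGM-2 medium, gelatin-coated wells; dosing: single-point compound dose; detection: immunofluorescence imaging; evaluation: % PE-positive cells; benchmarks: TNF-alpha, DMSO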
Env fusion inh: blocks HIV Env-driven cell-cell fusion; HeLa-JRFL Env/CEM21 cell fusion, luciferase; inhibition, % at 12.3 µM; 1.1% of 360,000 active; AID 651610;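 active = mean replicate inhibition score of at least 50 and every replicate individually at or above 50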;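 note: 0% = plate neutral controls and 100% = maraviroc near 300 nM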
FGF22 binding-2: binds human FGF22 shifting its melting temperature. recombinant FGF22 thermal shift, SYPRO orange fluorescence. AID 720646. 2% of 1,000 active. shares compounds with FGF22 binding-1. thermal shift activity, °C (ΔTm) at 38 µM;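 active = fitted rise in melting shift crosses a set limit at or below the top valid dose tested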
FGF22 TSA DP: FGF22 (human) binding by thermal shift | shares compounds with FGF22 binding-1 | Thermal shift assay, SYPRO orange, melting temperature shift | Tm shift (activity), % at 38 µM | 50 tested, under 10 active | AID 743017;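 active = compounds whose fitted dose curve of melting temperature shift rises past a set threshold within the tested doses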
TSA no protein: compound-only SYPRO artifact for FGF22 binders; compound-only SYPRO orange thermal shift counter-screen, no protein; 2% of 1,000 active; AID 743019; AC50, µM (titrated, usually from 38 µM); shares compounds with FGF22 binding-1;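 active = rising signal whose fitted curve reaches the 0.54 level within the top valid dose, showing a melting point, actives reach about 13 µM in these data; inactive = the rest, including activity in the opposite direction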; note: value is where the raw curve crosses a fixed level and not half-maximal
An asterisk follows results filed as active; i = inactive; . = no result given; ! = not confirmed by another sample; [ ] = dose if it differs, or a comment. Only some compounds are listed: those with a hit (about 2.7% of all), similar ones and a draw of the others.

SMILES | F508del corr | FGF22 binding-1 | S100A4 inh HTS | E-sel inducer | Env fusion inh | FGF22 binding-2 | TSA no protein | others
O=C(N/N=C/c1c[nH]c2ccc(Br)cc12)C1CC1 | 1 | 2.2* | -1 | 4 | -2 | -0.072 | i
CCCN1C[C@@H](C)[C@H](OC)CN(C)C(=O)c2cc(NS(C)(=O)=O)ccc2OC[C@@H]1C | 4 | . | . | 0 | -3[16.7 µM] | . | .
CC(OC(=O)c1ccccc1)C(=O)NCCC1=CCCCC1 (stereo not given) | -1 | 1.6* | 0 | -3 | -6 | 0.12 | i
CNC[C@H]1Oc2ccc(NC(=O)C3CCCCC3)cc2C(=O)N([C@@H](C)CO)C[C@H]1C | 2 | 1.2* | -8 | 0 | -15[16.7 µM] | 0.17[42 µM] | i
C[C@@H]1CN([C@H](C)CO)C(=O)c2cccc(NS(=O)(=O)c3cn(C)cn3)c2O[C@@H]1CN(C)C(=O)Nc1ccccc1 | 2 | 1 | 4 | 0 | 4[16.7 µM] | . | .
O=C(NC(=S)Nc1ccc(Br)c(Cl)c1)C1CC1 | -1 | 0 | 7 | . | -13 | . | .
C[C@H](CO)N1C[C@H](C)[C@H](CN(C)C(=O)CC2CC2)Oc2ncc(C#CC3(O)CCCC3)cc2C1=O | -1 | 1.4* | 4 | 0 | -12[16.7 µM] | -0.086 | i
COCC(=O)N1C[C@@H](C)[C@H](OC)CN(C)C(=O)c2ccc(NC(=O)NC(C)C)cc2OC[C@H]1C | -1 | 0 | 3 | 0 | . | . | .
C[C@H](CO)N1C[C@H](C)[C@H](CN(C)C(=O)c2cc(-c3ccccc3)on2)OCc2cnnn2CCCC1=O | -1 | 30*! | 2 | 0 | 19[16.7 µM] | 0.091 | i
COc1cc(OC)c(C(=O)OCC(=O)NCC2CCCCC2)cc1OC | 3 | 9.3* | -2 | . | -2 | 0.065 | i
Cc1nc2ccc(C(=O)N/N=C/c3ccccc3O)cc2[nH]1 | 2 | 1.5* | -5 | 1 | -29 | 0.001 | i
O=C(c1ccccc1F)N1C[C@H]2[C@@H](c3ccccc31)[C@@H](CO)N2C(=O)c1ccccc1 | 0 | 0 | 2 | 0 | . | . | .
C[C@@H]1CN([C@@H](C)CO)C(=O)c2cccc(NC(=O)c3ccc(-c4nccs4)cc3)c2O[C@@H]1CN(C)C(=O)NC1CCCCC1 | -2 | 0 | 13 | 4 | . | . | .
CCCCOc1ccc(C(=O)NC2CCCCN(CCC)C2=O)cc1 (stereo not given) | -3 | 0 | 1 | 0 | 17 | . | .
COCCn1c(SCC(=O)Nc2nc(C)c(Cl)cc2Cl)nc2ccccc21 | . | . | . | . | 1 | . | .
C[C@H]1CN([C@@H](C)CO)C(=O)c2cc(NS(=O)(=O)c3ccccc3)ccc2O[C@@H]1CN(C)Cc1ccc(C(=O)O)cc1 | -1 | 1.3* | -3 | 0 | 5[16.7 µM] | 0.095 | i
CCOc1ncccc1C(=O)OCC(=O)NC1CCCCC1 | -2 | 0 | -3 | . | 3 | . | .
C[C@H]1CN([C@@H](C)CO)C(=O)Cc2cc(NC(=O)CCCN(C)C)ccc2O[C@@H]1CN(C)S(=O)(=O)c1cn(C)cn1 | 0 | 0 | 5 | -2 | -11[16.7 µM] | . | .
CCC(=O)N1CC2(CCN(Cc3nccs3)CC2)c2c(n(C)c3cc(OC)ccc23)[C@@H]1CO | 1 | 1.3* | -4 | 1 | . | 0.14 | i
CN1C(=O)c2cc(NC(=O)C3CC3)ccc2OC[C@@H]2O[C@@H](CC(=O)NC3CCC3)CC[C@@H]21 | -2 | 0 | 4 | 0 | . | . | .
O=C(O)c1ccc(NC(=O)c2cccc(S(=O)(=O)Nc3ccc(C(=O)O)cc3)c2)cc1 | 0 | 2.1* | -4 | 0 | -3 | 0.22 | i
COC(=O)[C@H](C)NC(=O)/C=C/c1ccc(OC)cc1 | . | . | . | . | -16 | . | .
Oc1cc(O)cc(C=Cc2ccc(O)c(O)c2)c1 | 0 | 2.0* | -2 | 0 | -110 | 0.073 | i
O=C(C[C@H]1C=C[C@@H](NC(=O)Nc2cc(F)ccc2F)[C@H](CO)O1)Nc1ccccc1 | -2 | 0 | -2 | 1 | -10[16.7 µM] | . | .
O=C(Cn1cc(COc2ccc(Br)cc2)nn1)c1ccc(O)cc1 | 1 | 1.5* | 3 | 0 | 9 | 0.019 | i
SMILES | F508del corr | FGF22 binding-1 | S100A4 inh HTS | E-sel inducer | Env fusion inh | FGF22 binding-2 | TSA no protein | others
O=C(CN1C(=O)NC2(CCOc3ccccc32)C1=O)Nc1ccc(Br)cc1F (stereo not given) | 1 | 1.7* | -6 | . | . | -0.34 | i
CCC(=O)NC[C@H]1[C@@H](c2ccc(C3=CCCC3)cc2)[C@@H](CO)N1C(=O)CC | 0 | . | 1 | 0 | . | . | .
S=C(Nc1ccc(N2CCOCC2)cc1)Nc1ccc2snnc2c1 | -1 | 1.6* | 1 | . | 6 | -0.23 | i
COc1ccc(S(=O)(=O)N(C)C[C@H]2OCCCC[C@H](C)Oc3ccc(NC(=O)Nc4c(C)noc4C)cc3C(=O)N([C@@H](C)CO)C[C@@H]2C)cc1 | -1 | 0 | -13 | 0 | -35[16.7 µM] | . | .
COc1cc(CNCCc2ccccc2)ccc1OCc1ccc(Cl)nc1 | . | 0 | 4 | . | 26 | . | .
Cc1[nH]c2ccccc2c1C(=O)NS(=O)(=O)Nc1ccc(Cl)cc1 | 0 | 1.6* | 3 | . | 11 | -0.19 | i | FGF22 TSA DP=0
CC(=O)N1[C@@H]2Cn3c(ccc(-c4ccccc4)c3=O)[C@H]1[C@@H](C(=O)NCCCN1CCOCC1)[C@@H]2CO | -1 | 0 | 4 | 0 | . | . | .
CN(CC(=O)Nc1ccccc1Cl)C(=O)COC(=O)c1nc(Cl)ccc1Cl | 1 | 1.6* | -6 | -1 | 1 | 0.041 | i
Cc1cc(NC(=O)CCc2c[nH]c3ccccc23)ccc1Oc1cccnc1 | 2 | 1 | -11 | 1 | -52 | . | .
O=C(O)c1cccc(NS(=O)(=O)c2ccc(Cl)c(C(=O)Nc3cccc([N+](=O)[O-])c3)c2)c1 | 0 | 1.8* | 0 | . | 2 | -0.072 | i
CNC(=S)N(Cc1ccc(OC)cc1)C1CC(=O)N(c2ccc(C(=O)OC)cc2)C1=O (stereo not given) | -1 | 2.2* | 8 | 3 | -7 | -0.043 | i
O=C(Nc1ccsc1C(=O)O)c1cccc(C(F)(F)F)c1 | 0 | 1.5* | -4 | 0 | -38 | 0.19 | i
CCC(=O)N1[C@H](CO)[C@@H](c2ccccc2)C12CN(C(=O)c1cnccn1)C2 | -1 | 1.3* | 7 | 0 | . | -0.085 | i
O=C(NC[C@@H]1CC[C@@H]2[C@@H](CN2Cc2cccc(Cl)c2)O1)C1CCOCC1 | -2 | . | 15 | . | 31[16.7 µM] | . | .
COC(=O)[C@]1(C)N[C@H](c2ccc(-c3cccc(Cl)c3)cc2)[C@@H]2C(=O)N(C)C(=O)[C@@H]21 | 3 | 0 | 17 | 0 | 6 | . | .
